Measurements published in the M2OR odorant receptor database.

Columns and labels:
Details in all cases: stereoisomer not certain
UniProt A2ATE5 = biological target: T1, UniProt A2ATE5
T1 sequence (whole entry): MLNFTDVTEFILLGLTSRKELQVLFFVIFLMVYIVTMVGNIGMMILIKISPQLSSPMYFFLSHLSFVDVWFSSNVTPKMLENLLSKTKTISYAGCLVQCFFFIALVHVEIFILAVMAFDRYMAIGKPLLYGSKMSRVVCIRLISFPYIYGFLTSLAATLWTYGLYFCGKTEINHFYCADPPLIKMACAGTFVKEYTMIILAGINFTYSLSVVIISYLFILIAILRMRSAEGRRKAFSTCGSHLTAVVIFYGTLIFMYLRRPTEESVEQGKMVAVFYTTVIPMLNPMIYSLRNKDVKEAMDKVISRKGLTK
Procedure, shortened: (§1)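 Whether a receptor–molecule pair is responsive (active) rests on the original authors' judgment that its measured signal was statistically different from baseline. Pairs without that judgment are non-responsive (inactive). Sources used varied assay methods, commonly transient luciferase assays in mammalian cell lines.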

UniProt A2AVB0 = biological target: T2, UniProt A2AVB0
T2 sequence (whole entry): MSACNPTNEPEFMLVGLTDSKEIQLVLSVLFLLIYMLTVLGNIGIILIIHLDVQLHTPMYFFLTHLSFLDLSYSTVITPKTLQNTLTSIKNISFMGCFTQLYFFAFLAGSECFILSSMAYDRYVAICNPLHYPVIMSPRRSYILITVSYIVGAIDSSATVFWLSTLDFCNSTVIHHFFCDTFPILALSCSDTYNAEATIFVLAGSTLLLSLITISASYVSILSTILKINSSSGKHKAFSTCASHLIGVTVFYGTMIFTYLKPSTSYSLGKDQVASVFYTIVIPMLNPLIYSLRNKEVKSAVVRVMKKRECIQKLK
Procedure, shortened: as §1

UniProt A2AVB5 = biological target: T3, UniProt A2AVB5
T3 sequence (whole entry): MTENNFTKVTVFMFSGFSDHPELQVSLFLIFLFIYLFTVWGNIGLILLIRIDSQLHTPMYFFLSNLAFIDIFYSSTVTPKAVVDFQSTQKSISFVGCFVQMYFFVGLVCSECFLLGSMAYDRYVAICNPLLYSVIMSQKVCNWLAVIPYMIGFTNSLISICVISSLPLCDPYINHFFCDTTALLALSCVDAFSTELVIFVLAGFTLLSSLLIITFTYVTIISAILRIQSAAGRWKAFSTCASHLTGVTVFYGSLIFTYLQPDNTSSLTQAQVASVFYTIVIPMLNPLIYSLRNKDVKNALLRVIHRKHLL
Procedure, shortened: as §1

UniProt B2RVX8 = biological target: T4, UniProt B2RVX8
T4 sequence (whole entry): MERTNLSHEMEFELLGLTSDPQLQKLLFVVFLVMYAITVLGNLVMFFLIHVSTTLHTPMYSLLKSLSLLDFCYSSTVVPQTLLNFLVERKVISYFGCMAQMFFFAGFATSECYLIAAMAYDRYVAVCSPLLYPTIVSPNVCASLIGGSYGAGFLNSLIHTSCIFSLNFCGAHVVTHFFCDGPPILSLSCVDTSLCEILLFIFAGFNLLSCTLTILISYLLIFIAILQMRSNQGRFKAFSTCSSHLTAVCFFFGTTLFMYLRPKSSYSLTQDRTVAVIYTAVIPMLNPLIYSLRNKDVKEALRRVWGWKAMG
Procedure, shortened: as §1

UniProt E9PVX1 = biological target: T5, UniProt E9PVX1
T5 sequence (whole entry): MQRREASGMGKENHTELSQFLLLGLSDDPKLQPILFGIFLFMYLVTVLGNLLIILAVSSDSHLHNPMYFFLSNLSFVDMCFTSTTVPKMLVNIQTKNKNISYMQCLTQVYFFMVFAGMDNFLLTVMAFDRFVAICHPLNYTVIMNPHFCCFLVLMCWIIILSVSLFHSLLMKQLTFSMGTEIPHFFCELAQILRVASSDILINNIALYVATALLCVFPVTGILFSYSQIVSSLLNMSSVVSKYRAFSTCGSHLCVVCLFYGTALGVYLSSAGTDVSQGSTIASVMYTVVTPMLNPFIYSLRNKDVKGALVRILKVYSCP
Procedure, shortened: as §1

UniProt E9PZ66 = biological target: T6, UniProt E9PZ66
T6 sequence (whole entry): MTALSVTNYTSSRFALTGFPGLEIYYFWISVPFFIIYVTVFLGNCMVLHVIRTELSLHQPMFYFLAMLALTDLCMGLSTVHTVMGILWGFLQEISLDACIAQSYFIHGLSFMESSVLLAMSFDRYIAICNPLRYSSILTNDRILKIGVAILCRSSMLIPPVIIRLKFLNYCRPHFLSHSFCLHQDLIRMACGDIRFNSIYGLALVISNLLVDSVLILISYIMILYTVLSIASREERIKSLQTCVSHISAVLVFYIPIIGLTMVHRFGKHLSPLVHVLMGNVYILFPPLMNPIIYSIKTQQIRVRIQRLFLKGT
Procedure, shortened: as §1

UniProt E9Q4X7 = biological target: T7, UniProt E9Q4X7
T7 sequence (whole entry): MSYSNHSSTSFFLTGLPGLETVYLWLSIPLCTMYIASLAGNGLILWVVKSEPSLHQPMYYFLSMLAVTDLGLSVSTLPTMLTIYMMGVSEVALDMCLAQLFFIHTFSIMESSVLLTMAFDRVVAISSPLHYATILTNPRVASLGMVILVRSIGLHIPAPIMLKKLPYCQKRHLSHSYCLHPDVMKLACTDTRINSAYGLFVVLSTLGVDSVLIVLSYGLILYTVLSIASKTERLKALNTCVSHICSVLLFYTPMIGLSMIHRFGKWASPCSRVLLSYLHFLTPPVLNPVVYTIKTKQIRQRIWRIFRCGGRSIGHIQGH
Procedure, shortened: as §1

UniProt E9Q546 = biological target: T8, UniProt E9Q546
T8 sequence (whole entry): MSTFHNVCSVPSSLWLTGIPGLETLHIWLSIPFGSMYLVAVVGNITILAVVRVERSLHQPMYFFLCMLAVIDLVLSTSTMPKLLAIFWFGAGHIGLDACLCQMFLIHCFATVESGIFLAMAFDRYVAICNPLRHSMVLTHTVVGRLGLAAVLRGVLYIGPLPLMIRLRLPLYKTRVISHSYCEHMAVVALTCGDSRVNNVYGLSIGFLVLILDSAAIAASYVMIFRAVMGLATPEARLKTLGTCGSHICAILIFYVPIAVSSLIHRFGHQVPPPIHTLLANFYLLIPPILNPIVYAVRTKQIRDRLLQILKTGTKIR
Procedure, shortened: as §1

UniProt E9Q6Z7 = biological target: T9, UniProt E9Q6Z7
T9 sequence (whole entry): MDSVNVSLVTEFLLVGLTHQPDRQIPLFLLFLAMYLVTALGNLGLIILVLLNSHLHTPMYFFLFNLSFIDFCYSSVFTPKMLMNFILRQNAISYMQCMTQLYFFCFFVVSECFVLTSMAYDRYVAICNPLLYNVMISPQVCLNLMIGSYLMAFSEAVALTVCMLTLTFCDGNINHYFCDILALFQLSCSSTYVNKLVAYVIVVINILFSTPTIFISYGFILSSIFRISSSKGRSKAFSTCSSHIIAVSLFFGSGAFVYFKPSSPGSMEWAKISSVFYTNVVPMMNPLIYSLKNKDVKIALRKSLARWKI
Procedure, shortened: as §1

UniProt K7N609 = biological target: T10, UniProt K7N609
T10 sequence (whole entry): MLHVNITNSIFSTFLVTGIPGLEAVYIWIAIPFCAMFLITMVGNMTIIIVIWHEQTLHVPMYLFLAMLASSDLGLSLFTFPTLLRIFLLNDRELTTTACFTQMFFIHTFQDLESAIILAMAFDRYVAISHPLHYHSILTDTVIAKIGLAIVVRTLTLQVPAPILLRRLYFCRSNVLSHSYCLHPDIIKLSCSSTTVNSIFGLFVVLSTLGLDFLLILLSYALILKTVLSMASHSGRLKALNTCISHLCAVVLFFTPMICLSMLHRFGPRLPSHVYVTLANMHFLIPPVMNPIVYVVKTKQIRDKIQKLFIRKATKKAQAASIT
Procedure, shortened: as §1

UniProt E9PX47 = biological target: T11, UniProt E9PX47
T11 sequence (whole entry): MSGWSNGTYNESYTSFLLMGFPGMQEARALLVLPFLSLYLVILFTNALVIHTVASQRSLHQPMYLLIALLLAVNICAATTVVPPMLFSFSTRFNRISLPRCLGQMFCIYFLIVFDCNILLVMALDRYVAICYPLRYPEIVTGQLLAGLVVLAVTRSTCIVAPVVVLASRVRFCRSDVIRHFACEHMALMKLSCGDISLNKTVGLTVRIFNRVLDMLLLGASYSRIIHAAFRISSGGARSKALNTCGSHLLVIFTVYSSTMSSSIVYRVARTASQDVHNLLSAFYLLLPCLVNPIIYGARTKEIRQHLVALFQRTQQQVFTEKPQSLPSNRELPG
Procedure, shortened: as §1

UniProt E9PXN3 = biological target: T12, UniProt E9PXN3
T12 sequence (whole entry): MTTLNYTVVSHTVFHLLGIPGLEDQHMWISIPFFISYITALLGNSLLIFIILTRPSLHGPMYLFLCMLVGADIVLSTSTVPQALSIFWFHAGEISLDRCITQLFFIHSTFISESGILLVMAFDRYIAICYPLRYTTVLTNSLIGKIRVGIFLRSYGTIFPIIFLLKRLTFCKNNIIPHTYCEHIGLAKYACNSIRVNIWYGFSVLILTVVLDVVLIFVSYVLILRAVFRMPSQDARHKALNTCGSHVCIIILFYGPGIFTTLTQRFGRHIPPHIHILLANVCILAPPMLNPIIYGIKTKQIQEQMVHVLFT
Procedure, shortened: as §1

Measured: odorant receptor agonist call;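 note: active if original authors judged signal statistically different from baseline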

CCCCOC=O
not listed: UniProt E9PX47 | UniProt E9PXN3
inactive: all other assays above

CCCCCCCCCO
inactive: all assays above

CCOC(=O)C(C)C
not listed: UniProt E9PX47 | UniProt E9PXN3
inactive: all other assays above

CCCCCCCCCCO
not listed: UniProt E9PX47 | UniProt E9PXN3
inactive: all other assays above

C=C(C)C1CCC(C)C(=O)C1 (stereo unspecified)
not listed: UniProt E9PX47 | UniProt E9PXN3
inactive: all other assays above

CCCCCC=O
not listed: UniProt E9PX47 | UniProt E9PXN3
inactive: all other assays above

CCCCC(C)=O
not listed: UniProt E9PX47 | UniProt E9PXN3
inactive: all other assays above

CCCCCCCCCC(=O)[O-].[H+]
active: UniProt E9Q546
not listed: UniProt E9PXN3
inactive: all other assays above

CCCCCCCCC(=O)O
not listed: UniProt E9PXN3
inactive: all other assays above

c1ccccc1
not listed: UniProt E9PX47 | UniProt E9PXN3
inactive: all other assays above

CC(C)=CCCC(C)=CCO
not listed: UniProt E9PX47 | UniProt E9PXN3
inactive: all other assays above

CC(=O)C=CC1=C(C)CCCC1(C)C
inactive: UniProt A2ATE5 | UniProt A2AVB0 | UniProt E9PVX1 | UniProt E9PZ66 | UniProt E9Q4X7 | UniProt E9Q546 | UniProt E9Q6Z7
